Experiment [1] concerns the target purified human αIIbβ3 (Homo sapiens, UniProt P05106+P08514). In kind it is binding. Particulars: for average binding affinity constant (Kb), Kb = kon/koff: two-dimensional affinity calculated from kon and koff, Mn2+-activated αIIbβ3. In outline:
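Peptides covalently coupled to amine-functionalized latex beads. Purified human αIIbβ3, Mn2+-activated, immobilized for 2 h at 4 °C on glutaraldehyde-activated, polyacrylamide-coated 5-μm silica pedestals. At room temperature, the laser-trapped bead oscillated at 10 Hz (0.8 μm peak-to-peak, 2000 pN/s) against the pedestal for set contact times T. Binding probability versus T was fitted kinetically; αIIbβ3 density ~3000 molecules/μm² gave kon; Kb = 1/Kd = kon/koff.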

Experiment [2] deals with αIIbβ3. The settings on record: based on a theoretical model; ref 49 (Dutta et al.); cited from earlier work.
Experiment [3] has as its target integrin αIIbβ3 headpiece (Homo sapiens) (UniProt P08514). Particulars: cited from earlier work.

Residues, ends and D or L forms follow the SMILES beside them.

fibrinogen, sequence (P02671 36-866): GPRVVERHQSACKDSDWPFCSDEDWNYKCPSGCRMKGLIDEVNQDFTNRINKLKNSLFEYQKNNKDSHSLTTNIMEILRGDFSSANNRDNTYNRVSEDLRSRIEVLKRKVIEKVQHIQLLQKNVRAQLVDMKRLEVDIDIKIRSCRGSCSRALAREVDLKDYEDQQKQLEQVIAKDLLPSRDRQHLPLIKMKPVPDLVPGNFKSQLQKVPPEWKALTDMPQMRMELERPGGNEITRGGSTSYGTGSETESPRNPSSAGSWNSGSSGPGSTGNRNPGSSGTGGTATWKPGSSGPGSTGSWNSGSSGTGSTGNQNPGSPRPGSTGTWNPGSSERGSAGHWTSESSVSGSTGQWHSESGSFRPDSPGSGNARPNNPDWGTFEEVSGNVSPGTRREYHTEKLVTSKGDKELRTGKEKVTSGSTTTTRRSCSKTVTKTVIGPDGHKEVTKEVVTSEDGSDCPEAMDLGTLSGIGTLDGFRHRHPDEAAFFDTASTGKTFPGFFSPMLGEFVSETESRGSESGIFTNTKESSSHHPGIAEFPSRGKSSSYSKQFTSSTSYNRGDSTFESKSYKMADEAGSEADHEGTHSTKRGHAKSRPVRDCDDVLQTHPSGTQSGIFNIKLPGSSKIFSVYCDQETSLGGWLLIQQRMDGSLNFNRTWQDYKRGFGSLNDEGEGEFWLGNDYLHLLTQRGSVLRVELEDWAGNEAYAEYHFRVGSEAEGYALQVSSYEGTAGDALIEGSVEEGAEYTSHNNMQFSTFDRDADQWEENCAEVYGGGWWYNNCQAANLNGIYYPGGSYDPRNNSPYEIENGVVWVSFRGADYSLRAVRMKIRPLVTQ
fibrinogen, sequence (P02675 45-491, further chain): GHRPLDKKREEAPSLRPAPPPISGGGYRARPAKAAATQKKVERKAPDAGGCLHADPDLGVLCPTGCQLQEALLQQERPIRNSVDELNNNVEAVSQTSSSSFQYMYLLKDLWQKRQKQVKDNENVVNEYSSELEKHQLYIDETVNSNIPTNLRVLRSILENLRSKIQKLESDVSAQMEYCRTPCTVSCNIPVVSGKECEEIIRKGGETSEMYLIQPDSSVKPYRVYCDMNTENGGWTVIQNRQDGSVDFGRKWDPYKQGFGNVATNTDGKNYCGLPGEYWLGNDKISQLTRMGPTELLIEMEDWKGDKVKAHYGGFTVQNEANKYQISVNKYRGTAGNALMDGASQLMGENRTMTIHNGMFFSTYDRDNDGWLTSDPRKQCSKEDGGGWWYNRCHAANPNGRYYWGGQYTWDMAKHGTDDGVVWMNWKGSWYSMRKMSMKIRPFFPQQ
fibrinogen, sequence (P02679 27-453, further chain): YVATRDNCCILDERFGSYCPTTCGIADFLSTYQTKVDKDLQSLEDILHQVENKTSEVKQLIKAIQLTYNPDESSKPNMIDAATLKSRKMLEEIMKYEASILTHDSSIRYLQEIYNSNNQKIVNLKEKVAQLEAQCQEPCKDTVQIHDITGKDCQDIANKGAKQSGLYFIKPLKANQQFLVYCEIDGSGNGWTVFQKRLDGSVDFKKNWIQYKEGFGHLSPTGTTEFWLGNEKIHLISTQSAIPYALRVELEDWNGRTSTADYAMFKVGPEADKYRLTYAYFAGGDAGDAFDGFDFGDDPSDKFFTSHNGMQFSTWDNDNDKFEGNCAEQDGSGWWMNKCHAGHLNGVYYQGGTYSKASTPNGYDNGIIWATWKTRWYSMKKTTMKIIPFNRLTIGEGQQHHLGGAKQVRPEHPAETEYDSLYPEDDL

In the case of `CC(C)C[C@H](NC(=O)[C@H](Cc1c[nH]cn1)NC(=O)[C@@H](N)Cc1c[nH]cn1)C(=O)NCC(=O)NCC(=O)N[C@@H](C)C(=O)N[C@@H](CCCCN)C(=O)N[C@@H](CCC(N)=O)C(=O)N[C@@H](C)C(=O)NCC(=O)N[C@@H](CC(=O)O)C(=O)N[C@H](C(=O)O)C(C)C` [γC-12, His-His-Leu-Gly-Gly-Ala-Lys-Gln-Ala-Gly-Asp-Val] (H-HHLGGAKQAGDV-OH), the koff (as a rule, the rate constant with which the complex falls apart) in experiment [1] (pH 7.4, read-out: average unbinding rate constant koff) stood at 2.05 ± 0.59 s⁻¹. The “average binding affinity constant (Kb), Kb = kon/koff” value in experiment [1] is “(1.22 ± 0.61) × 10^12 cm^2/mol”.
Take “cyclo (S,S)-L-lysyl-L-tyrosyl-glycyl-L-cystinyl-L-homoarginyl-glycyl-L-aspartyl-L-trytopanyl-L-prolyl-L-cystine [cHarGD]”: in experiment [2], the dissociation energy is 7 to 9 kcal/mol.
As for “cyclo[Arg-Gly-Asp-D-Phe-Lys(Cys)] (head to tail) [cRGDFK]”, in experiment [1], the “average binding affinity constant (Kb), Kb = kon/koff” value is listed as “(1.96 ± 0.65) × 10^12 cm^2/mol”.
Consider fibrinogen (from UniProt P02671), for which the Kd – broadly, the constant that tells how readily two partners part at equilibrium – in experiment [3] is 100 nM.

The record behind these values is paper PMC5536102 (Biochemistry, 2017).
